CASP6 VEID inh – inhibitors of human caspase-6 | AID 686996 | inhibition, % at 12.5 µM | purified caspase-6, Z-VEID-R110 cleavage fluorescence | P55212 | actives 0.53% (n = 350,000);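 active means mean inhibition across replicates at least about 35%, with every replicate also reaching that limit, limit read from the data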;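 further: 0% = median of neutral control wells and 100% = no fluorescence left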
UCH37 inh – human UCH37 deubiquitinating enzyme inhibition. Q9Y5K5. AID 588478. purified proteasome/UCH37, Ub-AMC cleavage fluorescence. inhibition, % (test concentration not listed). actives 0.33% (n = 330,000);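 active means mean inhibition over replicate wells above about 20%, limit read from the data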;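 further: 0% = compound-free wells with enzyme and 100% = wells lacking proteasome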
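Material: human UCH37 enzyme supplied as purified proteasome complex. Measure: % inhibition of Ub-AMC cleavage fluorescence. Medium: pH 7.4 Tris-HCl (50 mM) with ovalbumin, ATP-MgCl2, DTT. Times: 30 min preincubation with enzyme, 25 min cleavage at room temperature. Detection: AMC fluorescence intensity at 355/460 nm.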
SIRT5 inh – blocks human SIRT5 desuccinylation of peptide. Purified SirT5, succinyl-peptide AMC, trypsin-coupled fluorescence. inhibition, % at 15 µM. Q9NXA8. AID 652115. actives 1.1% (n = 330,000); in the data active means inhibition above about 15%
Target sequence (Q9NXA8 whole entry, looked up): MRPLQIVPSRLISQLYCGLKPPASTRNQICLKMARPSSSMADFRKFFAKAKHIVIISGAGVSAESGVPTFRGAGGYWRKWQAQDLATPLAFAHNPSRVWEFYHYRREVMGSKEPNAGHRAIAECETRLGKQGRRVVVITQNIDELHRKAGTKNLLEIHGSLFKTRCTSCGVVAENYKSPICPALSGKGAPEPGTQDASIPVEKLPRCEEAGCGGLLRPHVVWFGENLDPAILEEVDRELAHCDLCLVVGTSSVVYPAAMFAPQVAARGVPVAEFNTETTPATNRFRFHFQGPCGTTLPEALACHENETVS
NSD2 inh – blocks human histone methyltransferase NSD2; NSD2 peptide methylation, AlphaScreen, 120 min; inhibition, % at 12.5 µM; actives 0.54% (n = 310,000); in the data active means inhibition above about 50%
FGF22 binding – binders of recombinant human FGF22 by thermal shift | actives 1.5% (n = 340,000) | activity (Tm shift, normalised), % at 9.99 µM | SYPRO orange fluorescence; percent of sucrose octasulfate shift, DMSO zero | Q9HCT0 | AID 651658;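 active means mean Tm shift, scaled 0 neutral to 100 positive control, at about 1.3% or above, every replicate too, limit read from the data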
Target sequence (Q9HCT0 whole entry, looked up): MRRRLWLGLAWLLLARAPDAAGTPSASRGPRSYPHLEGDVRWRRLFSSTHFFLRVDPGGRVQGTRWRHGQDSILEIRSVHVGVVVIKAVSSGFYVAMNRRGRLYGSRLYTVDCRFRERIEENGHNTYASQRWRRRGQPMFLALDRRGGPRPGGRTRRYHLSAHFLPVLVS
* = called active by the depositor; / = no result given; ! = not active in a repeat. In the library only some 2.6% were active in any assay of this set; here they are far more common.

SMILES	CASP6 VEID inh	UCH37 inh	SIRT5 inh	NSD2 inh	FGF22 binding
C[C@H](CO)N1C[C@H](C)[C@H](CN(C)C(=O)NC2CCCC2)Oc2ncc(/C=C/c3ccccc3)cc2C1=O	2.0	/	-0.3	/	-0.3
CC#CC#Cc1cccc(=O)o1	53.1*	10.5	-12.1	1.3	-0.1
COc1ccc(S(=O)(=O)Nc2ccc3c(c2)C(=O)N([C@H](C)CO)C[C@@H](C)[C@H](CN(C)Cc2ccc(Oc4ccccc4)cc2)O3)cc1	-3.0	/	22.4*	/	-0.1
CC1CCCC(NC(=O)COC(=O)c2ccccc2NC(=O)c2ccco2)C1C (configuration not stated)	/	-96.1	/	-4.6	/
CN(CC(=O)Nc1ccc(Cl)cc1)S(=O)(=O)c1ccc2c(c1)n(C)c(=O)c(=O)n2C	1.0	-4.6	-0.7	-8.8	0.0
CC(=O)NC[C@H]1[C@H](c2ccc(-c3ccccc3F)cc2)[C@@H](CO)N1C(C)=O	2.6	/	-1.9	/	-0.1
Cc1c(C=NNc2nc3ccccc3[nH]2)c2ccccc2n1C	/	0.1	/	/	/
COc1ccc(OC)c(CN2CCN(CCCc3ccccc3)C(CCO)C2)c1 (configuration not stated)	-0.7	-3.2	-5.7	4.1	-0.2
CCCCCC[n+]1ccccc1/C=C/c1ccc(N(C)C)cc1	-1.7	/	8.9	/	-0.1
CC(=O)c1cc(CC(=O)N2CCc3c([nH]c4ccccc34)C2c2ccccn2)cs1 (configuration not stated)	0.0	4.1	-2.0	-3.5	-0.1
Cn1cc(Cl)c(C(=O)NC(=S)Nc2sc3c(c2C#N)CCCCC3)n1	-1.1	2.4	-1.2	-1.7	51.8*
CCC(=O)NC[C@@H]1[C@@H](c2ccc(C3=CCCC3)cc2)[C@@H](CO)N1C(=O)CN(C)C	2.6	/	-4.6	/	/
CC1CCCCN1CCCNC(=O)Cn1c(=O)c2cccn2c2ccccc21 (configuration not stated)	-3.6	3.3	21.5*	1.2	0.1
CCS(=O)(=O)Nc1ccc2c(c1)C(=O)N(C)C[C@@H](OC)[C@@H](C)CN(C(C)=O)[C@H](C)CO2	-6.9	/	-0.7	/	-0.6
CCS(=O)(=O)N1CCCC(C(=O)NCC2CCCO2)C1 (configuration not stated)	/	31.4*	/	-2.5	/
Cc1noc(C)c1S(=O)(=O)Nc1ccc2c(c1)CC(=O)N([C@@H](C)CO)C[C@@H](C)[C@H](CN(C)C(=O)Nc1ccc(C(F)(F)F)cc1)O2	-3.8	/	-2.3	/	0.0
Cc1nnc(-c2ccc(Cl)cc2)nc1NCCN(C)C	-4.9	2.4	17.6*	2.8	0.2
Cc1ccc(S(=O)(=O)N2C[C@H]3[C@H]4C(=O)N(c5ccccc5)C(=O)[C@H]4C[C@H](OC(=O)NCc4ccccc4)[C@@]3(O)C2)cc1	-2.4	/	21.6*	/	42.9*
NC(=O)C1C(c2ccccc2)=C1c1ccccc1	/	2.9	/	4.8	/
C[C@@H]1CN([C@@H](C)CO)C(=O)c2cc(NC(=O)NC3CCCCC3)ccc2O[C@@H](C)CCCCO[C@H]1CN(C)Cc1ccncc1	-2.9	/	2.0	/	-0.2
C[C@H](CO)N1C[C@H](C)[C@H](CN(C)C(=O)Nc2ccc3c(c2)OCO3)Oc2ccc(NC(=O)CCN3CCOCC3)cc2CC1=O	1.6	/	-0.1	/	-0.1
COc1ccccc1N1CCN(CCC(=O)Nc2ccc3c(c2)OCO3)CC1	/	2.3	/	-1.1	/
O=C([C@H]1[C@H](CO)[C@H]2Cn3c(cccc3=O)[C@H]2N1CC1CCCC1)N1CCc2ccccc2C1	0.3	/	11.5	/	-0.1
C[C@H](CO)N1C[C@H](C)[C@@H](CN(C)C(=O)Cc2cccnc2)Oc2ncc(-c3cncnc3)cc2C1=O	-1.4	/	1.2	/	-0.1
Cc1ccc(Cn2nc(C)c(/C=N/NC(=O)c3cccnc3)c2C)cc1	-1.9	/	-1.6	1.2	43.0*
SMILES	CASP6 VEID inh	UCH37 inh	SIRT5 inh	NSD2 inh	FGF22 binding
Cc1ccc(S(=O)(=O)Nc2ccc3c(c2)C(=O)N([C@H](C)CO)C[C@@H](C)[C@H](CN(C)CC2CC2)O3)cc1	-4.9	/	-2.5	/	0.1
C[C@@H]1CN([C@H](C)CO)C(=O)c2cc(NS(=O)(=O)c3ccc(Cl)cc3)ccc2O[C@H]1CN(C)Cc1ccc(Oc2ccccc2)cc1	0.1	/	10.3	/	-0.5
CCCNC(=O)N1CC2(C1)[C@H](c1ccccc1)[C@H](CO)N2C(=O)C1CC1	0.6	/	23.8*	/	-0.2
COc1ccccc1C/C(N)=N/OC(=O)/C=C/c1ccccc1	4.2	1.1	1.1	0.1	43.3*
O=C(C1CC1)N1[C@@H]2CNc3ccccc3[C@@H]2[C@@H]1CO	0.8	/	-1.7	/	0.4
O=S(=O)(O)c1ccc(NN=Cc2ccccc2O)cc1	26.7	22.6*	/	3.2	44.1*
COc1ccc(-c2cccc(C3CC=CC4C3C(=O)N(Cc3ccccc3)C4c3ccc(C(F)(F)F)cc3)c2)cc1 (configuration not stated)	-3.2	0.1	18.6*	/	0.3
CO[C@H]1CN(C)C(=O)c2ccc(NC(=O)c3cccc(F)c3)cc2OC[C@H](C)N(C(C)=O)C[C@H]1C	3.1	/	-0.6	/	-0.2
O=C(NCCNc1ccc([N+](=O)[O-])cc1C(F)(F)F)c1ccccc1	0.5	5.6	1.1	18.5	43.0*
COc1ccc(C(C)=O)cc1CSc1nnc(Nc2c(C)cccc2C)s1	-0.1	5.4	20.6*	-2.6	-0.1
CO[C@@H]1CN(C)C(=O)c2ccc(NC(=O)C3CCCC3)cc2OC[C@@H](C)N(C(C)=O)C[C@H]1C	5.3	/	9.9	/	-0.3
COc1ccc(NC(=O)c2ccc(NC(=O)CN3CCN(c4ccccc4OC)CC3)cc2)cc1	-4.4	/	/	/	43.4*
Cc1ccc(S(=O)(=O)N(C)C[C@@H]2Oc3cc(C4=CCCC4)ccc3S(=O)(=O)N([C@@H](C)CO)C[C@H]2C)cc1	2.4	/	5.2	/	0.1
CN1CCN(C(=O)C2=C[C@H](C3CCCCC3)C[C@H](OCc3ccc(CO)cc3)O2)CC1	-0.2	2.5	29.7*!	/	0.3
NC(=O)c1ncn([C@@H]2O[C@H](CNCc3cccn3-c3ccncc3)[C@@H](O)[C@H]2O)n1	1.2	/	/	/	43.1*
COc1ccc(C2NC(Cc3ccccc3)(C(=O)O)C3C(=O)N(c4ccccc4OC)C(=O)C23)cc1 (configuration not stated)	-1.3	0.0	7.6	-2.3	42.9*
COc1cccc(CN2[C@@H](CO)[C@H](c3ccccc3)C23CN(C(=O)C2CCCC2)C3)c1	1.8	/	25.6*	/	/
C[C@@H]1CN([C@@H](C)CO)S(=O)(=O)c2ccc(C3=CCCCC3)cc2O[C@H]1CN(C)S(=O)(=O)c1ccc(F)cc1	-0.7	/	26.1*	/	0.0
Cc1ccc(S(=O)(=O)N(C)C[C@@H]2Oc3cc(C#Cc4ccncc4)ccc3S(=O)(=O)N([C@@H](C)CO)C[C@H]2C)cc1	2.1	/	15.0*	/	0.0
Cc1noc(C)c1S(=O)(=O)Nc1ccc2c(c1)CC(=O)N([C@@H](C)CO)C[C@@H](C)[C@H](CN(C)C(=O)Nc1ccccc1)O2	-1.3	/	8.7	/	0.0
COc1ccc(S(=O)(=O)Nc2ccc3c(c2)C(=O)N([C@@H](C)CO)C[C@@H](C)[C@@H](CN(C)S(=O)(=O)c2ccc(C)cc2)OCCCC[C@H](C)O3)cc1	-1.5	/	8.1	/	-0.7
O=C(Nc1nc2ccccc2n1CCN1CCOCC1)c1ccc(COc2ccccc2Br)o1	-0.8	1.4	-4.5	-0.4	43.1*
COC1OC2COC(c3ccccc3)OC2C(OC(=O)c2ccccc2)C1OC(=O)c1ccccc1 (configuration not stated)	-1.5	0.4	2.7	-0.7	0.0
O=C(CSc1ccc2ccccc2n1)NCc1ccc2c(c1)OCO2	-1.1	1.3	-2.3	1.6	43.0*
CO[C@@H]1CC[C@@H]2CCN(C)C(=O)[C@H](C)[C@H](OC)CN(C)C(=O)c3cc(C#N)ccc3OC[C@@H]1O2	-153.9	/	0.0	/	-0.2
COc1cc(C(=O)Nc2ccc(C)cc2C(NCC(=O)NN)c2ccccc2)cc(OC)c1OC (configuration not stated)	-3.8	1.2	18.6*	-0.5	-0.3
